Screening results deposited in PubChem by several laboratories.
Autophagy HCS: autophagy modulators in MEF cells, primary screen, imaging, high-content, MEF GFP-LC3; MEF GFP-LC3 puncta imaging; test concentration mostly 10 µM; calls only at 10 µM (by protocol); actives 0.98% (n = 190,000); AID 463193, 2010;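 active means percentage of spot-positive cells more than 3 SD above its plate mean, without a fluorescence outlier flag or 80% toxicity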;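 further: spot-positive cell cutoff set from DMSO-treated cells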
Hck-Nef inh: inhibitors of Nef-activated human Hck kinase, primary screen, biochemical, Z-Lyte FRET, 384-well, Hck-YEEI; Tyrosine-protein kinase HCK (Homo sapiens), P08631; Recombinant Hck-YEEI plus Nef, Z-Lyte FRET kinase assay; inhibition, % at 20 µM; actives 0.68% (n = 220,000); AID 463187, 2010;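 active means Hck-Nef kinase inhibition above about 50%, limit read from the data; inactive means inhibition below that limit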;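 further: 0% = DMSO with Hck plus Nef and 100% = Hck alone without Nef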
zVAD death inh: inhibitors of zVAD-triggered necroptosis, primary screen, L929 cells; L929 zVAD necroptosis rescue, ATP luminescence, 24 h; with zVAD 60 µM; viability rescue, % at 10 µM; actives 0.38% (n = 220,000);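 active means activation, scaled between plate controls, above about 75%, limit read from the data; inactive means activation under that limit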;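 further: 0% = zVAD with DMSO and 100% = DMSO alone without zVAD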
TNF death inh: inhibitors of TNF-alpha triggered necroptosis, primary screen, cell-based, Jurkat FADD-/-, single concentration. Jurkat FADD-/- TNF necroptosis rescue, ATP luminescence, 24 h; 0 = TNF only, 100 = no-TNF cells. activation (protection from cell death), % at 10 µM. actives 0.068% (n = 220,000);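 active means activation, meaning protection from cell death, of at least 50% relative to plate controls; inactive means activation below 50%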;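 further: necroptosis triggered by 40 ng/mL TNF-alpha added together with compound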
MDM2 E3 inh: MDM2-luciferase reporter signal enhancers, primary screen, MDM2 E3 ligase inhibitor project, cell-based, luminescence, 1536-well. cell-based MDM2 ubiquitination luciferase reporter, 2 h; 0 = plate control, 100 = twice control, blank-subtracted. signal enhancement, % at 5 µM. actives 0.11% (n = 210,000). E3 ubiquitin-protein ligase Mdm2 (Homo sapiens), Q00987;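 active means signal enhancement of 30% or more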;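 further: luminescence tracks abundance of the self-degrading MDM2-luciferase fusion protein; higher signal means inhibition of MDM2 E3 ligase activity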
Target sequence (Q00987 whole entry, looked up, the tested form may be a part): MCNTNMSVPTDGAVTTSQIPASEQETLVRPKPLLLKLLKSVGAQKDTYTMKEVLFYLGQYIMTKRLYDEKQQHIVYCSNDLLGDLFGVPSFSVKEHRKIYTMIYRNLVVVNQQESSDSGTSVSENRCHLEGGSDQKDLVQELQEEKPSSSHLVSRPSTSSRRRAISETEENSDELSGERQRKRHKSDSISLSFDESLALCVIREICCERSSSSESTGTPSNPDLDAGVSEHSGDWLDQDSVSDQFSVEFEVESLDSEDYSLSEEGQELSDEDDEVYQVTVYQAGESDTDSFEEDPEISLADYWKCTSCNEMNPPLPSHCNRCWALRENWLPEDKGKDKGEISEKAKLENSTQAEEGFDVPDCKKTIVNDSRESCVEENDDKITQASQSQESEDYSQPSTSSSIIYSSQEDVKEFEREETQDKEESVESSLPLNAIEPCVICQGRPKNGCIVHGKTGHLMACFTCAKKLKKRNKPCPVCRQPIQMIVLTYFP
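system = mammalian cells stably expressing self-ubiquitinating, self-degrading MDM2 E3–luciferase fusion | quantity = 2000 cells per well seeded | incubation = 4 h cell settling then 2 h compound exposure, 37 °C | signal = SteadyLite luminescence, 15 min reagent step | benchmarks = plate control and blank wells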
Dynein cargo inh: inhibitors of GR-EGFP nuclear translocation, primary screen, dynein cargo transport inhibitor project, imaging, high-content, 3617.4 mouse cells. actives 0.47% (n = 220,000). test concentration mostly 20 µM; stimulated with dexamethasone, 1 µM; hits give low values. AID 1381, 2008. z-score, hits read low;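 active means plate z-score of nuclear minus cytoplasmic receptor signal below a set negative limit, without overly bright fluorescence or cell loss, cut at about -3.5 in these data, passing the limit was not always enough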;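 further: z-score of nuclear minus cytoplasmic ring GR-EGFP intensity difference per well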
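medium = tetracycline-free induction medium containing charcoal-stripped FBS | probe or stimulus = dexamethasone, 1.0 µM final | timing = 48 h induction, then 1 h compound, then 30 min agonist, 37 °C | detection = automated 10x imaging of fixed Hoechst-stained cells | read-out basis = nuclear versus cytoplasmic GR-EGFP signal, averaged per well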
Starred values were filed as active, the others as inactive; i = inactive; / = not tested or not shown; + = active, no number. The list is not random: actives were taken first. Their share in the collection is about 2.4%.

SMILES | Autophagy HCS | Hck-Nef inh | zVAD death inh | TNF death inh | MDM2 E3 inh | Dynein cargo inh
CCOc1ccc(C(Nc2cccnc2)c2cc(Cl)c3cccnc3c2O)cc1 (configuration not stated) | i | 51* | -1 | -5 | -8 | -0.9
COc1ccc(Cn2cc3c(-c4ccc(F)cc4)nnc-3c3cc(OC)c(OC)cc32)cc1 | i | -2 | 9 | -12 | -22 | -0.82
COC(=O)C1=C(NC(=O)c2ccccc2C)CCS1 | + | 18 | 1 | -2 | -14 | 2.2
CCN(CC)c1ccc(/C=c2\sc3nc4ccccc4n3c2=O)c(O)c1 | i | 68* | 1 | -5 | -11 | -0.11
CC1CCN(C(=O)CSc2nnc(-c3cccnc3)n2C2CCCCC2)CC1 | i | -1 | 0 | 0 | -2 | 1.2
Cc1cc(C)c2cc(CN(CCO)Cc3nnnn3Cc3ccc(F)cc3)c(=O)[nH]c2c1 | i | 0 | 0 | 0 | -5 | -0.21
O=c1c2ccccc2n(CC(O)CN2CCCCC2)c2ccccc12 (configuration not stated) | / | 154* | 1 | 2 | -15 | -0.39
N=C1C(c2nc3ccccc3[nH]2)=C(O)CN1c1ccccc1 | i | 28 | 0 | -3 | 41* | 0.79
CCCOc1ccccc1C1C(C(=O)OC)=CN(C(C)C)C=C1C(=O)OC | i | 68* | 0 | -1 | -9 | -1.1
CC(=O)NC(=S)Nc1ccc(S(=O)(=O)Nc2nc(C)cc(C)n2)cc1 | i | -1 | 6 | -1 | -1 | 0.41
Cn1c(C(=O)NCCN2CCOCC2)cc2c(=O)n(C)c3ccccc3c21 | i | 2 | 54 | 1 | -12 | 0.25
Cc1nc2ccc(NC(=O)c3ccc(Cl)c(S(=O)(=O)N(C)c4ccccc4)c3)cc2s1 | i | 0 | 1 | -12 | -4 | 0.7
Nc1c(C(=O)Nc2ccccc2F)sc2nc(Cc3ccccc3)cc(C(F)(F)F)c12 | + | 3 | 1 | 2 | -2 | i
N#Cc1c(-c2ccccc2)nc(SCC(=O)N(c2ccccc2)c2ccccc2)[nH]c1=O | i | 6 | 0 | 1 | -9 | 1.4
O=S(=O)(Nc1ccc(-c2nc3cccnc3s2)cc1)c1ccccc1F | / | + | 0 | 0 | -14 | -0.6
COC(=O)c1ccc(/C=N/OCC(=O)NCc2ccc(F)cc2)cc1 | i | 9 | 72 | -1 | -11 | -0.034
CCCCc1cc(=O)oc2cc(O)ccc12 | i | 115* | 1 | -2 | -9 | 0.27
Cc1ccc(F)c(NC=C2C(=O)OC(C)(C)OC2=O)c1 | i | -3 | 4 | 1 | 13 | -0.97
COc1ccc(/C=N\NS(=O)(=O)c2ccc(Cl)cc2)cc1COc1ccccc1[N+](=O)[O-] | i | 8 | 0 | 0 | -41 | -0.88
CCN1CCCC1CNc1ncnc2c1[nH]c1ccc(Cl)cc12 (configuration not stated) | + | -2 | 5 | -3 | -9 | -0.6
C=CCn1c(SCc2ccc(C(=O)Nc3ccccc3)cc2)nnc1-c1ccccc1 | i | -2 | 0 | 0 | -36 | 1.1
Cc1ccc(/C=C2\SC(=S)N(c3cccnc3)C2=O)o1 | / | 16 | -1 | 4 | / | -0.72
CC1CCN(S(=O)(=O)c2ccc3c(c2)C(=NO)c2cc(S(=O)(=O)N4CCC(C)CC4)ccc2-3)CC1 | + | 1 | -1 | -27 | 10 | 1.9
CCNC(=O)n1nccc1C(C)Oc1ccc(Cl)cc1 (configuration not stated) | i | 0 | 0 | -4 | -5 | -1.5
